This is a sample that favours compounds with a hit; in the whole collection about 1.2% have one here.
TNAP act hi DEA: activators of human TNAP at high phosphate acceptor concentration | P05186 | purified TNAP, CDP-star luminescence, 1 M DEA, 30 min; stronger effect = higher value; 0 = EDTA background, 1 = DMSO-only activity | activation factor at 20 µM | 200,000 tested, under 10 active;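 active = activation factor at least 2 at 20 µM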
Target sequence (P05186 whole entry, looked up): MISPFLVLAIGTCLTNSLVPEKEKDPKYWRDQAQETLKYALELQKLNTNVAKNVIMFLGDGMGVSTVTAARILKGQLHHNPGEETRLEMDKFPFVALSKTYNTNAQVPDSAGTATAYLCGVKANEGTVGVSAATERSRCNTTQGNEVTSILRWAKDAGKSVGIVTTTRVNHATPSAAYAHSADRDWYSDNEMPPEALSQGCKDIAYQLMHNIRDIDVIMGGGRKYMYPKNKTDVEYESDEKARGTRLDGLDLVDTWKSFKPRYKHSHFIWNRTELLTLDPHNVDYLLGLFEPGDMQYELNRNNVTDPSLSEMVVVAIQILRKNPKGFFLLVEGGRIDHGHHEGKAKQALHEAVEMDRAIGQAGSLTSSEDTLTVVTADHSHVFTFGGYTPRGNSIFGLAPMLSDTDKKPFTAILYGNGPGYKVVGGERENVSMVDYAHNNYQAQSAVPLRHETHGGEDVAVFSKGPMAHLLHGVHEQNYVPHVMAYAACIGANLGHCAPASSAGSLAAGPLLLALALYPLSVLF
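Test system – human TNAP · Doses – 20 µM single point · Incubation – 30 min, room temperature · Signal – luminescent substrate turnover signal · Read-out basis – activation factor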
INS promoter inh: TRM-6 insulin promoter activity inhibition | inhibition, % at 2 µM | TRM-6 cells, insulin promoter-eGFP reporter, imaging; reporter expression induced with tamoxifen | 130,000 tested, 0.9% active;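 active = inhibition above the mean plus 3 SD, with well images judged a real hit on visual review, cut at about 60% in these data, passing the limit was not always enough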
HMGR II inh: inhibitors of class II HMG-CoA reductase from Enterococcus faecalis. purified E. faecalis HMGR, NADPH absorbance 340 nm kinetic. inhibition, % at 10 µM. 190,000 tested, 0.41% active. AID 1066;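 active = inhibition above a set limit, the median over all tested compounds plus 3 SD, cut at about 9.5% in these data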;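 also: enzyme runs in reverse so mevalonate oxidation gives rising NADPH absorbance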
TNAP inh no acc: blocks human TNAP activity with no phosphate acceptor present. inhibition, % at 20 µM. P05186. 200,000 tested, 0.26% active. purified TNAP, CDP-star luminescence, 30 min;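 active = tissue-nonspecific alkaline phosphatase inhibition above about 50% at 20 µM in the single-dose screen, limit read from the data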
TNAP inh hi DEA: blocks human TNAP under high phosphate acceptor concentration; inhibition, % at 20 µM; P05186; purified TNAP, CDP-star luminescence, 1 M DEA; AID 1135; 200,000 tested, 0.03% active;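 active = over 50% inhibition of tissue-nonspecific alkaline phosphatase at 20 µM in the single-dose screen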
Large screens that a line does not name were inactive.

Cc1snc(S(=O)(=O)/C(C#N)=N\Nc2ccccc2)c1C#N	none
c1ccc(-c2nnc(SCc3nnc(-c4cccs4)o3)o2)cc1	HMGR II inh 16
COC(=O)C1CC(O)CN1C(=O)Nc1ccccc1 (stereo unspecified)	none (no result: INS promoter inh)
Cc1ccc2[nH]c3c(NCCCN4CCCC4=O)ncnc3c2c1	none
O=C(CCCN1C(=O)c2ccccc2C1=O)Nc1sc2c(c1C(=O)NCc1ccco1)CCC2	none
CCO[C@@H]1OC(C(=O)N2CCN(Cc3ccccc3)CC2)=C[C@H](C2CC2)[C@H]1CCCO	none (no result: INS promoter inh)
O=C(c1cc(Cl)cc(Cl)c1)N1CCOCC1	INS promoter inh 86.7
CCN(Cc1ccncc1)Cc1c(O)ccc2cc(Br)ccc12	HMGR II inh 15.4
CC(NC(=O)c1ccc(C(F)(F)F)cc1)C(c1ccccc1)N1CCOCC1 (stereo unspecified)	none (no result: INS promoter inh)
COc1ccc2[nH]c3c(NCCN4CCCCC4)ncnc3c2c1	INS promoter inh 81
COc1ccc(-c2[nH]ncc2CN2CCC(N3CCSCC3)CC2)c(F)c1	TNAP inh no acc 75
COc1ccc2c(c1)CCc1c(C(=O)N3CCCCCC3)noc1-2	none
Cc1onc(-c2ccccc2)c1C(=O)Nc1ccc(S(=O)(=O)N2CCCCC2)cc1	none (no result: INS promoter inh)
O=C(c1cccs1)N(c1ccc(F)cc1)C1C=CS(=O)(=O)C1 (stereo unspecified)	HMGR II inh 17 (no result: INS promoter inh)
CSc1nc(-c2ccco2)nn1C(=O)c1ccco1	none (no result: INS promoter inh)
O=C1c2ccccc2NC(c2ccc(Cl)cc2Cl)N1Cc1ccccc1 (stereo unspecified)	none
C=CCN(CC=C)CC(O)CN(c1cc([N+](=O)[O-])ccc1OC)S(=O)(=O)c1ccccc1 (stereo unspecified)	none
O=c1[nH]nc(-c2cccs2)c2ccccc12	none (no result: INS promoter inh)
Cc1cccc(C)c1NC(=O)NC1(C(=O)NCCN2CCOCC2)CCCCC1	none
O=C(CSc1n[nH]c(-c2ccccc2Cl)n1)NCc1cccc(C(=O)O)c1	TNAP inh no acc 93.0 (no result: INS promoter inh)
Cn1cccc1Cc1nnc(SCC(=O)N2CCCCCC2)n1-c1ccc(F)cc1	none (no result: INS promoter inh)
Cn1nnc2cc(C(=O)Nc3ccc4ccccc4c3)ccc21	HMGR II inh 13 (no result: INS promoter inh)
CCNC(=O)N1CCOCC1	INS promoter inh 85.7
CCOc1ccc(C2=Nn3c(nnc3-c3ccccc3OC)SC2)cc1	none (no result: INS promoter inh)
CCNC(=O)c1oc2c(c1C)C(=O)CC(C)(C)C2	none
CCOc1c(C)cc(-c2ncccc2O)cc1C	INS promoter inh 81.8
Cc1ccc(S(=O)(=O)N2CCN(C(C)CC(=O)O)CC2)cc1 (stereo unspecified)	none (no result: INS promoter inh)
CCOc1cc(C=O)ccc1OCCSc1ccc(Cl)cc1	none
CCc1ccc(NC(=O)CSc2nc3ccccc3c(=O)n2CCCC(=O)NCCCN2CCOCC2)cc1	none
COc1ccc(NC(=O)c2nc3nc(C)cc(C(F)F)n3n2)cc1OC	INS promoter inh 71.4
CCOC(=O)N1CCN(c2ncnc3c2[nH]c2ccc(OC)cc23)CC1	INS promoter inh 91
c1ccc(-c2n[nH]c3c2CCC3)cc1	TNAP inh no acc 72.9
COc1ccc(-c2[nH]ncc2CN2CCC(OCc3ccccc3)CC2)c(F)c1	none (no result: INS promoter inh)
CCCCCC1CCC(c2n[nH]c(=S)n2C)CC1 (stereo unspecified)	none (no result: INS promoter inh)
O=[N+]([O-])c1ccccc1N/N=C\c1ccccc1Cl	none (no result: INS promoter inh)
CCc1ccc(NC(=O)C(C)OC(=O)CCC(=O)c2cccs2)cc1 (stereo unspecified)	none
CC(=O)Nc1c(C(=O)N2CCN(c3ccccn3)CC2)cnn1-c1ccc(C)cc1	none
O=C(Nc1ccccc1)N1CCc2scc[n+]2-c2ccccc21	TNAP inh no acc 70
CC(=O)c1ccc(N2CCN(C(=O)c3ccc4c(Cl)c5c(nc4c3)CCCC5)CC2)cc1	none (no result: INS promoter inh)
Cc1cc(=O)oc2cc(OCC(=O)N/N=C/c3cc([N+](=O)[O-])ccc3O)ccc12	TNAP inh no acc 89 (no result: INS promoter inh)
CCCC(=O)Nc1sc2c(c1C(=O)OCC)CC(C)(C)OC2	INS promoter inh 75.0
COCC1CCN(Cc2cn[nH]c2-c2ccc(OC)cc2F)C1 (stereo unspecified)	TNAP inh no acc 74
Cc1nn2c(Nc3ccccc3)c3c(nc2c1-c1ccccc1)CCC3	INS promoter inh 91
Brc1cccc(-c2n[nH]c(-c3ccccc3)n2)c1	TNAP inh no acc 57.0
CC(=O)Nc1n[nH]c(-c2ccc(C)cc2)c1C	TNAP inh no acc 85

Source: PubChem
